Source: PubChem (several laboratories)
Sampled rows, rich in hits. Any-hit rate of the full collection: about 8.4%.
tolC growth inh – blocks growth of E. coli BW25113 tolC mutant; OD615; growth inhibition, % at 10 µM (by protocol); actives 2.2% (n = 65,000);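 active means growth inhibition at or above a cutoff equal to the mean over every tested compound plus 3 SD, cut at about 60% in these data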;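 further: growth measured after 20 h incubation at 37 °C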
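Test system: tolC-deleted E. coli BW25113; medium: LB with kanamycin 50 µg/mL; compound: single-point testing at 10 µM; incubation: 20 h compound exposure of bacteria at 37 °C; signal: OD at 615 nm; evaluation: growth inhibition in percent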
E coli WT exp – blocks growth of wild type E. coli BW25113 | OD600 absorbance | growth inhibition, % at 100 µM | actives 0.15% (n = 98,000) | AID 710;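 active means growth inhibition above about 50% at one test dose, limit read from the data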;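 further: growth measured after 20 h incubation at 37 °C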
PostGolgi ctrl – growth of the yeast control strain, post-Golgi counter-screen | efflux-deficient yeast background strain, growth absorbance A615, 16 h | inhibition, % at 10 µM | actives 5% (n = 98,000)
Cav32 inh – inhibitors of human Cav3.2 T-type calcium channel | Cav3.2-expressing cells, Fluo-4 calcium fluorescence FDSS; active compounds read low | B-score at 10 µM | actives 4% (n = 100,000) | AID 449739 | O95180;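 active means single-dose well whose peak fluorescence ratio is a statistical outlier from its plate by either plate-standardised score or position-corrected B-score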
PostGolgi yeast – growth inhibition of a yeast mutant, post-Golgi transport screen; inhibition, % at 10 µM; AID 739; post-Golgi transport phenotypic cell assay; actives 0.9% (n = 98,000);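 further: yeast cells grown in 1536-well plates; yeast grown about 18 h at 30C before absorbance read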
* hit, by the source's call; / = no result shown. Unless noted, no stated cut-off is given here; in the data, active means inhibition above about 30%; inactive means the rest.

SMILES | tolC growth inh | E coli WT exp | PostGolgi ctrl | Cav32 inh | PostGolgi yeast
Cc1nn(Cc2c(F)c(F)c(F)c(F)c2F)c(C)c1NC(=O)c1ccc(COc2ccccc2Cl)o1 | / | -16 | 80* | / | -4
CC1CCc2c(sc(NC(=O)c3ccc(-c4ccccc4[N+](=O)[O-])o3)c2C#N)C1 (configuration not stated) | / | -13 | -1 | -0.35 | 10
CC(C)CCn1c(SCCc2ccccc2)nc2c1c(=O)[nH]c(=O)n2C | 13 | -6 | 35* | / | -7
CCSC1=C(C#N)C2(CCCCC2)C(C#N)=C(N)N1 | 14 | 10 | 3 | / | -4
CCOC(=O)c1cnc(SCCc2ccccc2)nc1N | / | -7 | 23 | 0.014 | -6
N#Cc1ccc(-c2ccc3c(c2)OCO3)nc1SCC(=O)OCc1ccccc1 | / | -21 | 10 | -4.6* | -2
O=C(CSc1ncnc2c1oc1ccccc12)N1CCCc2ccccc21 | 63* | -30 | 44* | -2.6 | 0
CC1=C(C)CS(=O)N(S(=O)(=O)c2ccc(Cl)cc2)C1 (configuration not stated) | 2 | 5 | 10 | -7.4* | -2
Cc1cc(Nc2nc3ccccc3nc2Cl)n(-c2ccc([N+](=O)[O-])cc2)n1 | / | -10 | 32* | / | 1
COc1ccc(C2SCC(=O)N2c2c(C)n(C)n(-c3ccccc3)c2=O)cc1 (configuration not stated) | -13 | 3 | -8 | 0.2 | -5
O=C(C1CC1)N1CCc2cc(Br)cc(S(=O)(=O)NCC3COc4ccccc4O3)c21 (configuration not stated) | 28 | -14 | 13 | -4.1* | 9
CC(=O)Nc1ccc(S(=O)(=O)N2CCSC2c2ccc(C)cc2)cc1 (configuration not stated) | 16 | 1 | 22 | -4.2* | -5
Nc1c(Cl)cc(-c2csc(N3CCCC3c3nc4cc(Cl)c(N5CCCCC5)cc4n3CCOCCO)n2)cc1Cl (configuration not stated) | / | / | / | -0.63 | /
CS(=O)(=O)c1nc(-c2cccs2)cc(C(F)(F)F)n1 | 11 | 12 | 55* | 1.1 | 8
Cc1cc(NC(=O)C2CCCCC2)nc2c1c(=O)oc1ccccc12 | 76* | 2 | 29 | / | 1
CCCC1(CCC)NC(=O)N(CC(=O)N2CCN(C(=O)c3ccco3)CC2)C1=O | / | -6 | 9 | 0.44 | 12
COc1cc(C(=O)Nc2cccc3cccnc23)cc(OC)c1OC | / | -1 | 5 | -0.25 | 32*
Oc1c(Cl)cc(Cl)cc1/C=N/c1nccs1 | / | 32 | 9 | -9.3* | -8
CC(C)C(c1nnnn1C1CCCC1)N1c2ccccc2CC1C (configuration not stated) | 74* | 5 | -6 | -3.5 | 2
CC1(C)Cc2c(C#N)c(SCc3ccccc3)nc(N3CCOCC3)c2CO1 | 26 | -7 | 38* | -1.5 | -5
CN(NC(=O)c1ccc(Cl)cc1)c1cccc(Cl)n1 | / | 7 | 14 | -0.02 | 3
COc1ccc(-n2ccnc2SCC(=O)Nc2ccccc2)cc1 | 19 | 0 | 37* | -1.5 | 6
O=C(CSc1nnc(Cc2ccccc2)n1Cc1ccco1)NC12CC3CC(CC(C3)C1)C2 | 83* | -9 | 18 | -3.2* | -8
Cc1cc(NC(=O)CSc2nc(-c3ccco3)cc(C(F)(F)F)n2)n(-c2ccccc2)n1 | -3 | / | / | -2.1 | /
O=C1CSC(c2cn(-c3ccccc3)nc2-c2ccccc2)N1Cc1ccco1 (configuration not stated) | 15 | -16 | 53* | -4.7* | 4
SMILES | tolC growth inh | E coli WT exp | PostGolgi ctrl | Cav32 inh | PostGolgi yeast
CCn1nc(C)c(/C=N\NC(=O)c2ccc3c(c2)OCO3)c1C | / | -3 | 1 | 1.3 | 3
CCOC(=O)c1cc2c(c(CSc3nc4ccccc4c(=O)n3Cc3ccco3)c1)OCOC2 | 5 | -11 | 9 | 0.1 | 4
O=C1CN(C(=O)c2cccs2)c2ccccc2N1 | -15 | -1 | 33* | 0.057 | -4
C=CCSc1nnc2c(n1)OC(c1c(C)[nH]n(-c3ccccc3)c1=O)Nc1ccccc1-2 (configuration not stated) | / | -7 | 40* | -0.092 | 3
COC(=O)CSc1snnc1-c1ccc(Cl)cc1Cl | / | -1 | 6 | -0.55 | 7
CCCCNC(=O)c1sc2ncnc(N3CCc4ccccc4C3)c2c1C | / | -7 | 20 | -5.1* | 0
CNC(=O)c1cc2c(=O)n3cccc(C)c3nc2n1C | 2 | / | / | / | /
COc1ccc(CN(Cc2ccccn2)C(=O)CN2C(=O)COc3ccccc32)cc1 | 7 | -6 | 1 | 1.3 | -11
CCOc1ccc(NC(=O)CSc2nnc(C(C)C)n2CC)cc1 | / | / | / | 0.2 | /
COc1cc(CNC2CCCC2)cc(Cl)c1OCc1ccc(F)cc1 | / | 24 | 44* | -1.9 | -1
Clc1cccc(Cl)c1CON/C=N/c1ncnc2sccc12 | / | -11 | 12 | 0.036 | -8
COCCn1c(=NC(=O)CSCC(=O)NC2CCCCC2)sc2cc(OC)ccc21 | -12 | -8 | 48* | -0.41 | 5
Cc1cc(C)nc(SCNC(=O)c2ccc(F)cc2)n1 | -3 | -3 | 13 | 0.74 | 32*
Cc1ccc(C23CC4CC(CC(NC(=O)NC(C)(C)CO)(C4)C2)C3)cc1 | / | -5 | 38* | 0.35 | -2
O=C(C1CC1)N(CCN(Cc1ccccc1)C(=O)C1CC1)Cc1ccccc1 | / | 6 | 14 | / | -6
CCN(CC)CCn1c(O)c(N=O)c2ccccc21 | 6 | 1 | -10 | 0.09 | 0
Cc1cccc(NC(=S)N/N=C/c2ccc([N+](=O)[O-])s2)c1 | / | 4 | 96* | 0.58 | 44*
COc1ccc(C/C(N)=N/OC(=O)C(c2ccccc2)c2ccccc2)cc1OC | / | -6 | 24 | -0.41 | 0
Cc1ccc(NC(=O)CC2S/C(=N/c3nccs3)N(C)C2=O)c(C)c1 (configuration not stated) | / | -5 | 32* | 0.38 | 2
COc1ccc2[nH]c(=O)c(CN(CCO)C(=O)c3ccccc3F)cc2c1 | -16 | 0 | 0 | 0.26 | -14
O=C(c1ccccc1Cl)N1CCc2ccccc2C1 | 12 | -12 | 8 | 0.36 | -9
CCOC(=O)CSc1nnnn1-c1cc(OC)ccc1OC | 4 | 2 | 6 | 0.013 | 4
Cc1sc(-c2ccncc2)nc1OC(=O)c1ccc(Cl)cc1 | / | -16 | 36* | -0.042 | 0
O=S(=O)(Cc1ccccc1Cl)N1CCN(Cc2ccc3c(c2)OCO3)CC1 | 23 | 0 | 35* | -1.9 | 89*
Brc1ccc(C2=CC(c3cccs3)n3ncnc3N2)cc1 (configuration not stated) | / | 6 | 15 | -5.5* | 2
CCn1c(SCC(=O)Nc2ccccc2C(=O)OC)nnc1-c1cccc(C)c1 | / | 3 | 10 | -0.94 | 0
Clc1ccc(OCCCNCc2ccccc2)c(Br)c1 | / | 68* | 31* | -0.07 | -37
O=[N+]([O-])c1cc(Cl)ccc1NCCNc1ncc(C(F)(F)F)cc1Cl | / | -3 | 1 | 0.33 | -7
CCC(C)(C)NC(=O)C(c1ccc(F)cc1)N(Cc1ccco1)C(=O)CCC(=O)Nc1ccccn1 (configuration not stated) | 20 | 8 | 0 | -8.8* | -4
